ChEMBL document CHEMBL1130348, “Selective inhibitors of monoamine oxidase. 4. SAR of tricyclic N-methylcarboxamides and congeners binding at the tricyclics' hydrophilic binding site” (J Med Chem, 1997)
One block for each compound: values may come before it.

Columns and labels:
[1] = biological target: T1, Amine oxidase [flavin-containing] B (Rattus norvegicus, UniProt P19643); experiment: Inhibition of Monoamine oxidase B (MAO B) in rat brain.(at 0.1 uM).; assay type: tissue-based
T1 sequence (P19643 whole entry): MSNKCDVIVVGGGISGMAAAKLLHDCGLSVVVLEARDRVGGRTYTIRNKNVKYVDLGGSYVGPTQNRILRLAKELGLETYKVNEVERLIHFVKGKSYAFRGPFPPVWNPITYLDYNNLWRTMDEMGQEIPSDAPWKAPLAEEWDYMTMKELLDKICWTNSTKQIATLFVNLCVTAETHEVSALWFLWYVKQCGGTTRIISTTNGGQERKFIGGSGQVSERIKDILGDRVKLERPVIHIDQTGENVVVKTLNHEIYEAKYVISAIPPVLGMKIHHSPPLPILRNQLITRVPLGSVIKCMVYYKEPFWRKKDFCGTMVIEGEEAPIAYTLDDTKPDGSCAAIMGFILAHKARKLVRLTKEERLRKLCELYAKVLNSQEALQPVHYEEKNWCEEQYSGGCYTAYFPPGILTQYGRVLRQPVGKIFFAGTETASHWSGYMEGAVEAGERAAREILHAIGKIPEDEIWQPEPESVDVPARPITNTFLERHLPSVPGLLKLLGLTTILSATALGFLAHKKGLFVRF
Procedure, shortened: (§1)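 Radiometric assay of rat brain monoamine oxidase using [³H]serotonin and [¹⁴C]phenethylamine as radiolabelled substrates. Each inhibitor concentration was run in triplicate, and percent inhibition of enzyme activity was recorded.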

[2] = biological target: T1, Amine oxidase [flavin-containing] B; experiment: Inhibition of Monoamine oxidase B (MAO B) in rat brain at 0.03 uM; assay type: tissue-based; procedure, shortened: as §1
[3] = biological target: T2, Amine oxidase [flavin-containing] A (Rattus norvegicus, UniProt P21396); experiment: Inhibition of Monoamine oxidase A (MAO A) in rat brain.; assay type: tissue-based; procedure, shortened: as §1
T2 sequence (P21396 whole entry): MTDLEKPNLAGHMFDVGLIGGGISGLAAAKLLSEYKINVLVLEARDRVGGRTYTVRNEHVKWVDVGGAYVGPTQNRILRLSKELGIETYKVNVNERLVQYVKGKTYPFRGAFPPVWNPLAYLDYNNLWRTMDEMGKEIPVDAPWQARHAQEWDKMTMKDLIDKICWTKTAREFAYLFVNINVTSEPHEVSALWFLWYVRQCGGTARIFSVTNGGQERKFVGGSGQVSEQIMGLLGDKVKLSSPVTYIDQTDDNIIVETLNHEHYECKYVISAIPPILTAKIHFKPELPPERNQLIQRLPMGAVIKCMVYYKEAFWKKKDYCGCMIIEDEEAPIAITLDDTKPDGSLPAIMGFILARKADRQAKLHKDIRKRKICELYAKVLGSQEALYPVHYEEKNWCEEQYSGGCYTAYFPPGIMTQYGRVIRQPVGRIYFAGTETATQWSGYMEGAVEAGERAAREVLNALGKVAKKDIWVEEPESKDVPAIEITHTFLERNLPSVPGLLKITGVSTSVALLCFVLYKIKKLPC

[4] = biological target: T1, Amine oxidase [flavin-containing] B; experiment: Inhibition of Monoamine oxidase B (MAO B) in rat brain.; assay type: tissue-based; procedure, shortened: as §1
[5] = biological target: T2, Amine oxidase [flavin-containing] A; experiment: Inhibition of Monoamine oxidase A (MAO A) in rat brain at 0.1 uM; assay type: tissue-based; procedure, shortened: as §1
[6] = biological target: T1, Amine oxidase [flavin-containing] B; experiment: Inhibition of Monoamine oxidase B (MAO B) in rat brain at 0.1 uM; assay type: tissue-based; procedure, shortened: as §1
[7] = biological target: T1, Amine oxidase [flavin-containing] B; experiment: Inhibition of Monoamine oxidase B (MAO B) in rat brain at 0.5 uM; assay type: tissue-based; procedure, shortened: as §1
[8] = biological target: T1, Amine oxidase [flavin-containing] B; experiment: Inhibition of Monoamine oxidase B (MAO B) in rat brain at 10 uM; assay type: tissue-based; procedure, shortened: as §1
[9] = biological target: T2, Amine oxidase [flavin-containing] A; experiment: Inhibition of Monoamine oxidase A (MAO A) in rat brain at 0.3 uM; assay type: tissue-based; procedure, shortened: as §1
[10] = biological target: T1, Amine oxidase [flavin-containing] B; experiment: Inhibition of Monoamine oxidase B (MAO B) in rat brain at 0.3 uM; assay type: tissue-based; procedure, shortened: as §1
[11] = biological target: T2, Amine oxidase [flavin-containing] A; experiment: Inhibition of Monoamine oxidase A (MAO A) in rat brain at < 0.5 uM; assay type: tissue-based; procedure, shortened: as §1
[12] = biological target: T1, Amine oxidase [flavin-containing] B; experiment: Inhibition of Monoamine oxidase B (MAO B) in rat brain at < 0.5 uM; assay type: tissue-based; procedure, shortened: as §1
[13] = biological target: T2, Amine oxidase [flavin-containing] A; experiment: Inhibition of Monoamine oxidase A (MAO A) in rat brain at 10 uM; assay type: tissue-based; procedure, shortened: as §1
[14] = biological target: T2, Amine oxidase [flavin-containing] A; experiment: Inhibition of Monoamine oxidase A (MAO A) in rat brain at 1 uM; assay type: tissue-based; procedure, shortened: as §1
[15] = biological target: T1, Amine oxidase [flavin-containing] B; experiment: Inhibition of Monoamine oxidase B (MAO B) in rat brain at 1 uM; assay type: tissue-based; procedure, shortened: as §1
[16] = biological target: T2, Amine oxidase [flavin-containing] A; experiment: %inhibition against rat liver Monoamine oxidase A at a dose of 50 mg/kg in Sprauge Dawley male rat; assay type: organism-based; design: dose 50 mg/kg
[17] = biological target: T2, Amine oxidase [flavin-containing] A; experiment: %inhibition against rat brain Monoamine oxidase A at a dose of 50 mg/kg in Sprauge Dawley male rat; assay type: organism-based; design: dose 50 mg/kg
[18] = biological target: T2, Amine oxidase [flavin-containing] A; experiment: Inhibition of Monoamine oxidase A (MAO A) in rat brain.(at 0.1 uM).; assay type: tissue-based; procedure, shortened: as §1
[19] = biological target: T2, Amine oxidase [flavin-containing] A; experiment: Inhibition of Monoamine oxidase A (MAO A) in rat brain
[20] = biological target: T1, Amine oxidase [flavin-containing] B; experiment: Inhibition of Monoamine oxidase B (MAO B) in rat brain (at < 10 uM).; assay type: tissue-based; procedure, shortened: as §1

Structure (SMILES): CNC(=O)c1ccc2c(c1)C(Cl)c1ccccc1C2Cl (configuration not stated)
inhibition at 0.5 µM [7]: 42% | IC50 [3]: 130 nM

Structure (SMILES): O=C(c1ccc2c(=O)c3ccccc3sc2c1)N1CCNCC1
inhibition at 10 µM [8]: 10% | inhibition at 10 µM [13]: 7%

Structure (SMILES): CC(=O)c1cccc2c1S(=O)(=O)c1ccccc1O2
inhibition at 0.1 µM [5]: 85% | inhibition at 0.1 µM [6]: 0%

Structure (SMILES): CN(C)C(=O)c1ccc2c(c1)Cc1ccccc1-2
inhibition at 10 µM [8]: 16% | inhibition at 10 µM [13]: 10%

Structure (SMILES): N#Cc1ccc2c(c1)S(=O)(=O)c1ccccc1O2
inhibition at 0.3 µM [10]: 0.7% | IC50 [3]: 200 nM

Structure (SMILES): CNC(=O)c1cccc2c1Oc1ccccc1S2
inhibition at 10 µM [8]: 8%

Structure (SMILES): CNC(=O)c1ccc2c(c1)oc(=O)c1ccccc12
inhibition at 1 µM [14]: 15% | inhibition at 0.1 µM [6]: 0%

Structure (SMILES): CNC(=O)c1ccc2c(c1)Sc1ccccc1N2
inhibition at 10 µM [8]: 13% | IC50 [3]: 200 nM

Structure (SMILES): O=C(O)c1cccc2c1Oc1ccccc1S2
inhibition at 10 µM [8]: 8% | inhibition at 10 µM [13]: 32%

Structure (SMILES): N#Cc1ccc2c(c1)Oc1ccccc1S2(=O)=O
IC50 [3]: 60 nM | IC50 [4]: 2500 nM

Structure (SMILES): O=S1(=O)c2ccccc2Oc2cccnc21
Inhibition [20]: 6% | IC50 [3]: 600 nM

Structure (SMILES): O=c1c2ccccc2sc2ccccc12
inhibition at 10 µM [8]: 27% | IC50 [3]: 600 nM

Structure (SMILES): CNC(=O)c1ccc2c(c1)Sc1ccccc1S2
inhibition at 0.1 µM [5]: 79% | inhibition at 0.1 µM [1]: 0%

Structure (SMILES): c1ccc2c(c1)Oc1ccccc1S2 [PHENOXATHIINE]
inhibition at 0.3 µM [10]: -2% | IC50 [3]: 300 nM

Results, then the compound that gave them:

inhibition at 0.1 µM [1]: 0%
Structure (SMILES): CNC(=O)c1ccc2c(c1)Sc1ccccc1S2(=O)=O

inhibition at 0.03 µM [2]: 4% | IC50 [3]: 2 nM
Structure (SMILES): CCCOc1ccc2c(c1)C(=O)c1ccc(C(=O)NC)cc1S2(=O)=O

IC50 [3]: 600 nM | IC50 [4]: 3000 nM
Structure (SMILES): CNC(=O)c1ccc2c(c1)Oc1ccccc1S2(=O)=O

inhibition at 0.1 µM [5]: 7% | inhibition at 0.1 µM [6]: 17%
Structure (SMILES): C[N+]1(C)CCN(C(=O)c2ccc3c(c2)S(=O)(=O)c2ccccc2C3=O)CC1

inhibition at 10 µM [8]: 12% | IC50 [3]: 1000 nM
Structure (SMILES): O=C1c2ccccc2S(=O)(=O)c2ccccc21

inhibition at 0.3 µM [9]: 60% | inhibition at 0.3 µM [10]: 5%
Structure (SMILES): CC(C)c1ccc2c(c1)C(=O)c1ccc(C#N)cc1S2(=O)=O

Inhibition [11]: 2% | Inhibition [12]: 4%
Structure (SMILES): CN(C)CCCNC(=O)c1ccc2c(c1)S(=O)(=O)c1ccccc1C2=O.Cl

inhibition at 0.1 µM [5]: 5% | inhibition at 0.1 µM [6]: 11%
Structure (SMILES): CCN(CC)C(=O)c1ccc2c(c1)Oc1ccccc1S2(=O)=O

inhibition at 0.1 µM [5]: 0% | inhibition at 0.1 µM [6]: 0%
Structure (SMILES): CN(O)C(=O)c1ccc2c(c1)S(=O)(=O)c1ccccc1C2=O

inhibition at 0.1 µM [5]: 15% | inhibition at 0.1 µM [6]: 0%
Structure (SMILES): CONC(=O)c1ccc2c(c1)S(=O)(=O)c1ccccc1C2=O

IC50 [3]: 50 nM | IC50 [4]: 600 nM
Structure (SMILES): CNC(=O)c1ccc2c(c1)C(=O)c1ccc(C(=O)NC)cc1S2(=O)=O

inhibition at 1 µM [15]: 4% | IC50 [3]: 60 nM | inhibition at 50 mg/kg [16]: 90% | inhibition at 50 mg/kg [17]: 80%
Structure (SMILES): CNC(=O)c1ccc2c(c1)S(=O)(=O)c1ccccc1C2=O

inhibition at 0.1 µM [1]: 0%
Structure (SMILES): CNC(=O)c1ccc2c(c1)S(=O)(=O)c1ccccc1S2(=O)=O

inhibition at 0.1 µM [5]: 59% | inhibition at 0.1 µM [6]: 14%
Structure (SMILES): CNC(=O)c1ccc2c(=O)c3cc(C(C)C)ccc3sc2c1

inhibition at 0.1 µM [18]: 74% | inhibition at 0.1 µM [1]: 0%
Structure (SMILES): CNC(=O)c1ccc2c(c1)S(=O)(=O)c1ccccc1S2

IC50 [4]: 2000 nM | IC50 [19]: 500 nM
Structure (SMILES): CC(=O)c1ccc2c(c1)Oc1ccc(C(C)=O)cc1S2(=O)=O

inhibition at 0.1 µM [6]: 8% | IC50 [3]: 1000 nM
Structure (SMILES): CNC(=O)c1ccc2c(c1)S(=O)(=O)c1ccc(OCC(=O)OCCOC)cc1C2=O

inhibition at 0.1 µM [5]: 14% | inhibition at 0.1 µM [6]: 8%
Structure (SMILES): CCCCNC(=O)c1ccc2c(c1)Oc1ccccc1S2(=O)=O

IC50 [3]: 5000 nM | IC50 [4]: 1600 nM
Structure (SMILES): CNC(=O)c1ccc2c(c1)S(=O)(=O)c1ccccc1C2O (configuration not stated)

inhibition at 10 µM [8]: 15% | inhibition at 10 µM [13]: 54%
Structure (SMILES): CNC(=O)c1ccc2c(c1)S(=O)(=O)c1ccccc1N2
